An excerpt weighted towards active compounds, which were near 2.3% of everything screened.
Diaph inh CS – diaphorase inhibitors and chemical oxidizers, primary screen, counter-screen for diaphorase-coupled primary assays, biochemical, uHTS, resorufin fluorescence. diaphorase resazurin-to-resorufin fluorescence, NADH, 16 min; bacterial (C. kluyveri) enzyme, not human. inhibition, % at 20 µM. 190,000 compounds, 0.69% hits;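 active = primary screen inhibition at 20 µM above a set limit, cut at about 50% in these data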
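System: Bacterial diaphorase enzyme (C. kluyveri) | Incubation: 16-min room-temperature incubation before reading | Benchmarks: No-NADH positive control and DMSO neutral control | Measured by: Resorufin fluorescence 544/590 nm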
Diaphorase act – compounds boosting diaphorase resazurin reduction – biochemical, uHTS, resorufin fluorescence, counter-screen for diaphorase-coupled primary assays, primary screen. 190,000 compounds, 0.005% hits. Diaphorase/resazurin coupled assay, 16 min; hits give high values; 1 = vehicle wells, 0 = NADH-free wells. activation factor at 20 µM;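 active = diaphorase activity raised at least twofold by the compound at 20 µM; inactive = activation factor below 2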
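Measured by – red resorufin fluorescence at 544/590 nm excitation/emission · Test system – Clostridium kluyveri diaphorase, purified enzyme · Incubation – reaction time 16 min, room temperature · Buffer or medium – 50 mM HEPES pH 7.4 with 4.542 mM MgCl2, 0.005% Tween 20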
G6PDH counter – L. mesenteroides G6PDH inhibitors, counter-screen for G6PDH-coupled screening assays, biochemical, Leuconostoc mesenteroides enzyme; Purified L. mesenteroides G6PDH, diaphorase/resazurin coupled fluorescence, 45 min; inhibition, % at 5 µM; glucose-6-phosphate dehydrogenase [Leuconostoc mesenteroides]; AID 1020, 2008; 200,000 compounds, 0.12% hits; in the data active = inhibition above about 50%
FLuc inh counter – firefly luciferase enzyme inhibitors, primary screen, artefact control for luciferase-based inhibitor screens, biochemical, luminescence, ATPLite; 200,000 compounds, 1.5% hits; inhibition, % at 10 µM; 10 min;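 active = inhibition above about 50% when tested at 10 µM, limit read from the data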
Target sequence (P08659 whole entry, looked up): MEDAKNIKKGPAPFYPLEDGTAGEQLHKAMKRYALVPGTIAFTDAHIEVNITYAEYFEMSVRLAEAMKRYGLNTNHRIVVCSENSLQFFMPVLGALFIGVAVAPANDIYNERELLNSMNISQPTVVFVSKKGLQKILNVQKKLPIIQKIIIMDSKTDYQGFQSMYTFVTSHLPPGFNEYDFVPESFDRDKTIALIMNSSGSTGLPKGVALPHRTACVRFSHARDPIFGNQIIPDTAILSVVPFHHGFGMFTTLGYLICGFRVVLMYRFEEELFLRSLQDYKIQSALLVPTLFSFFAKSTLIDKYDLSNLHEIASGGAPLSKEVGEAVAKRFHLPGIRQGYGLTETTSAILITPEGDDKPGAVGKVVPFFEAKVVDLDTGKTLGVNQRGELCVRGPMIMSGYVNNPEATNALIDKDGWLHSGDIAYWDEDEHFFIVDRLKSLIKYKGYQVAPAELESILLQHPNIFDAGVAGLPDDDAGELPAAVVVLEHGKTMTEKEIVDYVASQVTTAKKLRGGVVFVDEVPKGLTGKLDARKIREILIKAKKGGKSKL
FLuc stim CS – FLuc activators, initial screening, artefact control for FLuc-dependent activation tests, biochemical, ATPlite luminescence. AID 1027, 2008. Luciferin 4-monooxygenase (Photinus pyralis), P08659. activation factor at 10 µM. 200,000 tested, under 10 active. ATPlite luciferase biochemical, 10 min; 0 = ATP-free wells, 1 = DMSO control;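 active = luciferase activation factor, scaled between plate controls, of at least 2 with compound at 10 µM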
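System: cell-free luciferase reagent; medium: PBS as buffer for the ATP substrate; doses: test compounds dosed from 2 mM stocks in 100% DMSO; incubation: 10 min, room temperature; measured by: luminescence from luciferase reaction; read-out: luciferase activation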
Hits are given with their value; 0 = inactive; - = not tested or not shown.

SMILES | Diaph inh CS | Diaphorase act | G6PDH counter | FLuc inh counter | FLuc stim CS
COc1ccc(OC)c(Nc2nc(=O)c3cccnc3s2)c1 | 65 | 0 | 0 | 0 | 0
O=C(c1cc(-c2ccccc2)on1)N1CCN(C(=O)c2ccco2)CC1 | 0 | 0 | 0 | 0 | 0
CC(C)/C(=N/Nc1ccccc1[N+](=O)[O-])c1ccccc1 | 50.3 | 0 | 0 | 0 | 0
CC(/C=N/NC(=O)c1cccs1)=C\c1ccco1 | 0 | 0 | 0 | 57 | 0
Cc1ccc(/C=C/C(=O)NC2=NCCS2)cc1 | 0 | 0 | 0 | 86 | 0
Cc1cc(C)n2nc(C(=O)Nc3ccc(S(=O)(=O)N4CCCCC4)cc3)nc2n1 | 0 | 0 | 0 | 0 | 0
CCN(CC)c1ccc(/C=C2\C(=O)c3ccc(C(=O)O)cc3C2=O)cc1 | 0 | 0 | 0 | 91.9 | 0
CS(=O)(=O)c1ccc2nc(NC(=O)c3cc4ccccc4o3)sc2c1 | 0 | 0 | 0 | 0 | 0
CN1C(=O)/C(=C\C=C2/CCCN2C)N(C)C1=S | 52 | 0 | 0 | 0 | 0
c1cncc(-c2nc(-c3cccs3)cs2)c1 | 0 | 0 | 0 | 0 | 0
c1ccc(Nc2nc(-c3cccs3)cs2)nc1 | 0 | 0 | 0 | 68 | 0
Cc1cc(C)nc(NC(=O)/C=C/c2ccccc2Cl)c1 | 0 | 0 | 0 | 0 | 0
O=C(Cn1cc(C(F)(F)F)ccc1=O)N/N=C/c1cccc(Cl)c1 | 0 | 0 | 0 | 0 | 0
CCOc1ccc(-c2nc(-c3ccccc3C)no2)cc1 | 0 | 0 | 0 | 54 | 0
Cc1ccccc1NC(=O)c1sc2nc3c(c(-c4ccco4)c2c1N)CCC3 | 53 | 0 | 0 | 0 | 0
Cc1ccc(C(=O)/C=C/Nc2ccccc2C(N)=O)cc1 | 0 | 0 | 0 | 97 | 0
Cc1c(/C=N/Nc2ccc(F)cc2)c(O)n(C)c(=O)c1C#N | 56 | 0 | 0 | 0 | 0
O=C(N/N=C/c1ccc(Br)o1)c1ccc2c(c1)OCCO2 | 0 | 0 | 0 | 73.6 | 0
CC1OC(OCC2OC(Oc3c(-c4ccc(O)cc4)oc4cc(O)cc(O)c4c3=O)C(O)C(O)C2O)C(O)C(O)C1O (configuration not stated) | 0 | 0 | 0 | 0 | 0
CC1(C)CC(=O)C/C(=N/Nc2nc3ccccc3s2)C1 | 0 | 0 | 0 | 0 | 0
Oc1ccc(N=Nc2n[nH]c(-c3ccc(Cl)cc3)n2)cc1 | 0 | 0 | 0 | 0 | 0
COCCNCC(=O)Nc1ccc(OC(F)(F)F)cc1 | 0 | 0 | 0 | 0 | 0
CC(C)C[C@H](NC(=O)c1nc[nH]c1C(=O)N(C)Cc1ccccc1)C(=O)OC(C)(C)C | 0 | 0 | 0 | 0 | 0
CNc1cc([N+](=O)[O-])ccc1N/C=C/C(=O)c1cccs1 | 0 | 0 | 0 | 0 | 0
O=C(N/N=C1\CCc2ccccc21)c1ccccc1Cl | 0 | 0 | 0 | 0 | 0
SMILES | Diaph inh CS | Diaphorase act | G6PDH counter | FLuc inh counter | FLuc stim CS
Oc1ccc(-c2nc(-c3ccc(O)c(O)c3)cs2)cc1 | 63 | 0 | 0 | 0 | 0
COC(=O)c1ccc(COc2ccccc2/C=N/Nc2cccc(C(=O)O)c2)cc1 | 0 | 0 | 0 | 0 | 0
N/C(=N\OC(=O)c1ccc(Cl)cc1)c1ccc(Cl)cc1 | 0 | 0 | 0 | 0 | 0
O=C(Nc1nc2ccc(F)cc2s1)c1cccs1 | 0 | 0 | 0 | 50 | 0
Cc1ccc2nc3sc(C(=O)N4CCOCC4)c(N)c3cc2c1 | 0 | 0 | 0 | 81 | 0
O=C(O)c1ccccc1N/N=C\c1ccnc2ccccc12 | 0 | 0 | 0 | 89 | 0
COc1ccc(-c2cn3c4c(sc3n2)CCCC4)cc1 | 0 | 0 | 0 | 91 | 0
Clc1ccc(-n2nnnc2-c2ccccc2)cc1Cl | 0 | 0 | 0 | 0 | 0
COc1ccc(NC(=O)C2=Cc3cccc(OC)c3OC2)cc1 | 0 | 0 | 0 | 55 | 0
O=C(N/N=C/c1cc([N+](=O)[O-])ccc1O)Nc1ccccc1 | - | - | 0 | 0 | 0
Cc1cccc(/C(N)=N/OC(=O)Cc2ccccc2)c1 | 0 | 0 | 0 | 0 | 0
O=C(Nc1nccs1)c1sc2ccccc2c1Cl | 0 | 0 | 0 | 85 | 0
O=C(CCCSc1ccccc1)Nc1nc(-c2ccco2)c(-c2ccco2)s1 | 0 | 0 | 0 | 0 | 0
COc1cccc(NC(=O)COc2ccccc2C(N)=O)c1 | 0 | 0 | 0 | 68 | 0
O=C(COC(=O)[C@H](Cc1c[nH]c2ccccc12)NC(=O)c1ccc(Cl)cc1)Nc1ccc2c(c1)OCO2 | 0 | 0 | 0 | 0 | 0
O=C(N/N=C/c1cccnc1)c1ccc2c(c1)OCCO2 | 0 | 0 | 0 | 91.0 | 0
Cc1sc(=NC(=O)c2ccco2)n(C)c1-c1ccc(F)cc1 | 0 | 0 | 0 | 80 | 0
NS(=O)(=O)c1ccc(NC(=S)Nc2ccn(Cc3cccc4ccccc34)n2)cc1 | 0 | 0 | 0 | 0 | 0
O=C(NCc1cccnc1)c1cccn2c(=O)c3sccc3nc12 | 0 | 0 | 0 | 0 | 0
COc1cccc2c1OCC(C(=O)OCc1cccnc1)=C2 | 0 | 0 | 0 | 0 | 0
COc1ccc(C(=O)NC(=S)NNC(=O)c2cnccn2)cc1 | 65 | 0 | 0 | 0 | 0
CC(=O)Nc1nc2c(s1)C(=O)NCCC2 | 0 | 0 | 0 | 0 | 0
O=C1C=CC(O)(c2cc(=O)c3c(O)cc(O)cc3o2)C=C1 | 0 | 0 | 0 | 0 | 0
COc1ccc(NC(=O)C2=Cc3ccccc3OC2)cc1 | 0 | 0 | 0 | 52 | 0
CCOC(=O)Cc1cc(=O)n2[nH]c(C)cc2n1 | 0 | 0 | 0 | 0 | 0
SMILES | Diaph inh CS | Diaphorase act | G6PDH counter | FLuc inh counter | FLuc stim CS
Cc1ccc(NC(=O)ON=C2CCCC2)cc1 | 0 | 0 | 0 | 62 | 0
O=C(NCCc1ccccc1)c1ccc([N+](=O)[O-])cc1 | 0 | 0 | 0 | 66.0 | 0
O=C(Nc1ccccc1)c1ccc2nc(-c3ccco3)c(-c3ccco3)nc2c1 | 79 | 0 | 0 | 0 | 0
N/C(=N\OC(=O)c1ccc(F)cc1)c1ccc(Br)cc1 | 0 | 0 | 0 | 0 | 0
CC(=O)c1ccc(NC(=O)CSc2nnc(-c3ccco3)c(-c3ccco3)n2)cc1 | 81 | 0 | 0 | 0 | 0
O=Cc1cccn1Cc1ccccc1[N+](=O)[O-] | 0 | 0 | 0 | 0 | 0
Cc1ccn2c(C(=O)c3ccc(Cl)cc3)cnc2c1 | 0 | 0 | 0 | 52 | 0
S=C(Nc1ccc2nsnc2c1)N1CCCCC1 | 66.2 | 0 | 0 | 0 | 0
Cc1ccc(CN=C2Nc3ccccc3CS2)cc1 | 0 | 0 | 0 | 81.0 | 0
Cc1c(N)c(C(C)(C)C)cc(C(C)(C)C)c1[N+](=O)[O-] | 0 | 0 | 0 | 0 | 0
Cc1nc2cc(NS(=O)(=O)c3ccc(Br)cc3)ccc2n1C | 0 | 0 | 0 | 0 | 0
